beta cell repl – inducers of MIN6 beta-cell proliferation, primary screen, ATP luminescence, uHTS; MIN6 cells proliferation, ATPlite luminescence, 48 h; cells starved in 0.2% serum; 100% = growth in 10% serum; 330,000 tested, 0.29% active; proliferation, % at 10 µM; AID 2380, 2010;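 active = compounds whose signal lies at least 3.5 SD above the mean of all wells on their plate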;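 note: 0% = DMSO-treated cells in low-serum medium and 100% = 10% serum control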
Rce1 inh – yeast Rce1p protease inhibitors, primary screen, biochemical, fluorescence, cell-free homogeneous. CAAX prenyl protease 2 (Saccharomyces cerevisiae (strain ATCC 204508 / S288c)), Q03530. calls only. 290,000 tested, 0.27% active. yeast membranes, quenched prenylated peptide cleavage fluorescence;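 active = fall in fluorescence gain of 50% or more versus controls, with final raw signal at or below 3038400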;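 note: plate controls were neutral control wells for no effect and wells lacking membranes for full effect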
Target sequence (Q03530 whole entry, looked up): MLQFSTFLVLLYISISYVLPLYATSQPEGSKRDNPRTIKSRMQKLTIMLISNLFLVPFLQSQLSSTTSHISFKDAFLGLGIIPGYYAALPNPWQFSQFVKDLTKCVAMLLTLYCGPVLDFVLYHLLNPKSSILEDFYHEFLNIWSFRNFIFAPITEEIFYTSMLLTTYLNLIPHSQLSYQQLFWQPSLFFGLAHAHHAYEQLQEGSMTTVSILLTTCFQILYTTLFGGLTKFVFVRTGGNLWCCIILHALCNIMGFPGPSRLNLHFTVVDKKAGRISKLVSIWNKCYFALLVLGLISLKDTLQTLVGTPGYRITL
T cell modulator – modulators of CD8 T cell-vesicle binding, primary screen, mouse 2C CD8+ T cells, flow cytometry. 2C CD8+ T cell-vesicle binding; active compounds read low. 330,000 tested, 0.068% active. response (vesicle binding), % at 7 µM;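 active = response, share of CD8 T cells binding vesicles, and their 90th percentile fluorescence all below set limits, cut at about 80% in these data, passing the limit was not always enough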;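 note: values below 100% mean blocked vesicle binding to the CD8+ T cells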
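Material: 2C TCR transgenic mouse naive CD8+ T cells, MACS-purified. Also added: QL9-charged Drosophila Ld/ICAM-1/B7-1 vesicles. Timing: binding 1.5 h at 37 °C. Measured by: high-throughput flow cytometry with anti-B7-1 and anti-CD8 staining. Read-out: percent CD8+ FL2 mean versus row control. Controls: Unloaded micro-vesicles (low), QL9 vesicles with 0.7% DMSO (high).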
KLK7 zymogen act – proKLK7 zymogen activators, primary screen, biochemical, fluorescence intensity; purified proKLK7, EDANS-DABCYL substrate fluorescence; 100% is mature enzyme control, 0% vehicle; Kallikrein-7 (Homo sapiens), P49862; activation, % at 7 µM; AID 652039, 2013; 370,000 tested, 0.9% active;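 active = activation above the mean of all tested compounds plus 3 SD, computed per campaign excluding outliers beyond control limits, cut at about 13% in these data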
Target sequence (P49862 whole entry, looked up): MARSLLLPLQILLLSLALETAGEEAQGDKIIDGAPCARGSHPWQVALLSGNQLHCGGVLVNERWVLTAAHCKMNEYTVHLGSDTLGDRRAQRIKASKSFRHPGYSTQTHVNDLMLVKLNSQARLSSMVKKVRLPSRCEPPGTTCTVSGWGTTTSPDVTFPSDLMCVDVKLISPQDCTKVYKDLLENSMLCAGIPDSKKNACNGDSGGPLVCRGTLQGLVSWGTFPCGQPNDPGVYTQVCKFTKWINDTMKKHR
Yeast superoxide – reduction of superoxide in aged yeast, primary screen, HTS. AID 2690, 2010. superoxide response (% of plate mean), % at 10 µM. S. cerevisiae aged cells, superoxide DHE fluorescence; active compounds read low. 330,000 tested, 0.18% active;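 active = superoxide response under a set limit, about three screen SD below normal, cut at about 65% in these data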;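 note: yeast aged for seven days with compound at 30 °C before DHE staining; 100% = average MFI of all compound-treated wells on the plate with controls excluded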
V-ATPase pH – regulators of yeast V-ATPase proton pumping, primary screen, pHLuorin cytosolic pH fluorescence; response, % at 10 µM; S. cerevisiae; 350,000 tested, 0.37% active; in the data active = response mostly above about 7.3%, no sharp cut-off; inactive = mostly below about 5.4%; note: actives read high
Starred values were filed as active, the others as inactive. The list is not random: actives were taken first. Their share in the collection is about 1.9%.

How did COc1ccc(N(C(=O)c2ccco2)C(C(=O)NC2CCCC2)c2cccs2)cc1OC (configuration not stated) do in these assays?
beta cell repl: -2; Rce1 inh: inactive; T cell modulator: 351; KLK7 zymogen act: 0; Yeast superoxide: 106; V-ATPase pH: 0

Results for CC=CC1OCC(CC)C(CCC)O1 (configuration not stated) ?
KLK7 zymogen act: 0; V-ATPase pH: -4

How did COc1ccc(CNc2nc(NCc3ccc(OC)c(OC)c3)n(C(=O)c3cccs3)n2)cc1OC do in these assays?
beta cell repl: 0; Rce1 inh: inactive; T cell modulator: 668; KLK7 zymogen act: 199*; Yeast superoxide: 103; V-ATPase pH: 1

How did Fc1ccccc1-c1n[nH]c(=S)n1N=Cc1ccc(-c2ccccc2)cc1 do in these assays?
KLK7 zymogen act: 0

What do the screens show for `CCN(C(=O)Cn1c(=O)oc2ccccc21)c1cccc(C(F)(F)F)c1`?
beta cell repl: 0; Rce1 inh: inactive; T cell modulator: 52*; KLK7 zymogen act: 1; Yeast superoxide: 116; V-ATPase pH: 0

How did CCOC(=O)c1[nH]c2ccc(OC)cc2c1NC(=O)CN1CCc2ccccc2C1 do in these assays?
beta cell repl: 4; Rce1 inh: inactive; T cell modulator: 390; KLK7 zymogen act: -13; Yeast superoxide: 95; V-ATPase pH: -3

How did O=C(Nc1ccc2c(c1)CCC2)c1ccccc1Br do in these assays?
beta cell repl: -3; Rce1 inh: active; T cell modulator: inactive; KLK7 zymogen act: 0; Yeast superoxide: 82; V-ATPase pH: 0

How did COc1ccc(C)cc1NC(=O)CCC(=O)Nc1ccc2nc(N3CCN(C)CC3)cc(C)c2c1 do in these assays?
beta cell repl: -6; Rce1 inh: active; T cell modulator: 362; Yeast superoxide: 91

Results for CCOC(=O)C1(Cc2ccccc2)CCN(Cc2ccccc2[N+](=O)[O-])CC1 ?
KLK7 zymogen act: 0

Results for CCc1nc2ccccc2c(C(=O)OCC(=O)N(CCOC)c2c(N)n(Cc3ccccc3)c(=O)[nH]c2=O)c1C ?
beta cell repl: -2; KLK7 zymogen act: 0; V-ATPase pH: -2

What do the screens show for `COCC(=O)N1CCC(Oc2ccc(C(=O)N3CCN(C)C[C@@H]3C(C)C)cc2)CC1`?
beta cell repl: -4; Rce1 inh: inactive; KLK7 zymogen act: 0; V-ATPase pH: -2

How did Cc1ccc(C2(COC(=O)C(C)C)CO2)c(OC(=O)C(C)C)c1 (configuration not stated) do in these assays?
beta cell repl: -6; Rce1 inh: active; T cell modulator: 202; KLK7 zymogen act: 0; Yeast superoxide: 113; V-ATPase pH: 5

What do the screens show for `CSc1nc(NCC(C)O)c2c3c(sc2n1)CN(C)CC3` (configuration not stated)?
beta cell repl: 3; Rce1 inh: active; T cell modulator: 195; KLK7 zymogen act: -1; Yeast superoxide: 77; V-ATPase pH: -1

Results for CCOC(=O)C1=C(C(=O)OCC)C2N(Cc3ccc(C#N)cc3)c3ccccc3[C@@]23C[C@@H](C(=O)OC)N(S(=O)(=O)c2ccc(C)cc2)C3=N1 (some centres not stated) ?
KLK7 zymogen act: -1

How did O=C(NCCc1nc2ccc(Cl)cc2[nH]1)C1CCC(=O)N(Cc2cccc(F)c2)C1 (configuration not stated) do in these assays?
beta cell repl: -1; Rce1 inh: inactive; T cell modulator: 67*; KLK7 zymogen act: 1; Yeast superoxide: 88; V-ATPase pH: 0

How did COc1ccc(-n2nnnc2SCC(=O)Nc2c(C)n[nH]c2C)cc1 do in these assays?
beta cell repl: 4; T cell modulator: 461; KLK7 zymogen act: 0; Yeast superoxide: 110; V-ATPase pH: 3

What do the screens show for `Cc1[nH]c2ccccc2c1/C=C/c1cc[n+](C)cc1`?
KLK7 zymogen act: 1; V-ATPase pH: 13*

How did CN1C2C=CC(=O)C1C1C(=O)N(c3ccccc3)C(=O)C12 (configuration not stated) do in these assays?
KLK7 zymogen act: 0

How did COc1ccccc1CNC(=O)C12CC3CC(CC(C3)C1)C2 do in these assays?
beta cell repl: -1; Rce1 inh: inactive; T cell modulator: 305; KLK7 zymogen act: 0; Yeast superoxide: 62*; V-ATPase pH: 5

Results for Cc1c(C)c2c(OCC(=O)NCC(O)c3ccccc3)cc3c(c2oc1=O)CCC(C)(C)O3 (configuration not stated) ?
beta cell repl: -2; Rce1 inh: inactive; T cell modulator: 299; KLK7 zymogen act: -2; Yeast superoxide: 71; V-ATPase pH: -3

What do the screens show for `O=C(C1CCCO1)N1CCN(C(=S)Nc2ccc(Cl)cc2Cl)CC1` (configuration not stated)?
beta cell repl: -3; Rce1 inh: inactive; T cell modulator: 550; KLK7 zymogen act: 0; Yeast superoxide: 106; V-ATPase pH: 17*

Results for Cc1ccccc1NC(=O)c1ccccc1NC(=O)c1cccs1 ?
beta cell repl: 5; Rce1 inh: inactive; T cell modulator: 318; KLK7 zymogen act: 0; Yeast superoxide: 101; V-ATPase pH: 1

How did O=C(N/N=C/C1CC=CCC1)c1ccc(O)cc1O (configuration not stated) do in these assays?
beta cell repl: -2; Rce1 inh: active; T cell modulator: 341; KLK7 zymogen act: 0; Yeast superoxide: 87; V-ATPase pH: -2

How did CCOC(=O)C1CCN(C(=O)COC(=O)CNS(=O)(=O)c2ccc(SC)c([N+](=O)[O-])c2)CC1 do in these assays?
KLK7 zymogen act: 0; V-ATPase pH: -4

How did CCN1C(=O)c2cccc3c(S(=O)(=O)Nc4ccccn4)ccc1c23 do in these assays?
beta cell repl: -1; T cell modulator: 377; KLK7 zymogen act: 19*; Yeast superoxide: 97; V-ATPase pH: 2

Results for O=C(Nc1ccccc1Cl)Oc1ccc(Cl)cc1Cl ?
beta cell repl: -2; Rce1 inh: inactive; T cell modulator: 27*; KLK7 zymogen act: 0; Yeast superoxide: 82; V-ATPase pH: -3

Results for FC(F)(F)c1cc(-c2ccccc2)nc(NCc2cccnc2)n1 ?
beta cell repl: 0; Rce1 inh: inactive; T cell modulator: 395; KLK7 zymogen act: -1; Yeast superoxide: 124; V-ATPase pH: 20*

Results for Cc1cccc(Nc2ccccc2C(=O)OCC(=O)N(C)C2CCS(=O)(=O)C2)c1C (configuration not stated) ?
beta cell repl: 0; Rce1 inh: active; T cell modulator: 285; KLK7 zymogen act: 0; Yeast superoxide: 87; V-ATPase pH: -2
